Measured values reported in ChEMBL document CHEMBL1137710, “Synthesis and in vitro antitumor activity of new quinoxaline derivatives” (2009).

Assays:
Type in all cases: functional
SNB-19 = assay: Growth inhibition of human SNB19 cells after 48 hrs by sulforhodamine B assay; settings: SNB-19, 48 h
Method in brief: (§1)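 Run in the NCI 60-human-tumour-cell-line panel, tested over a 5-log dose range. Dose–response curves gave three values per cell line, each as a log10 molar concentration: GI50 (50% inhibition of net cell growth), TGI (total inhibition of net growth) and LC50 (50% net cell death). The mean graph midpoint is the arithmetic mean over all lines, with insensitive lines entered at the highest concentration tested.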

SR = assay: Growth inhibition of human SR cells after 48 hrs by sulforhodamine B assay; method in brief: as §1
SF-539 = assay: Growth inhibition of human SF539 cells after 48 hrs by sulforhodamine B assay; settings: SF-539, 48 h
Method in brief: (§2)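 NCI 60-human-tumor-cell-line panel, with compounds tested over a 5-log dose range. Values are taken from dose-response curves as log10 molar concentrations: GI50 is 50% net growth inhibition, TGI is total growth inhibition, and LC50 is 50% net cell death.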

TK-10 = assay: Growth inhibition of human TK10 cells after 48 hrs by sulforhodamine B assay; settings: TK-10, 48 h; method in brief: as §1
NCI-H460 = assay: Growth inhibition of human NCI-H460 cells after 48 hrs by sulforhodamine B assay; settings: NCI-H460, 48 h; method in brief: as §2
UACC-257 = assay: Growth inhibition of human UACC257 cells after 48 hrs by sulforhodamine B assay; settings: UACC-257, 48 h; method in brief: as §1
SN12C = assay: Growth inhibition of human SN12C cells after 48 hrs by sulforhodamine B assay; method in brief: as §1
HL-60(TB) = assay: Growth inhibition of human HL-60(TB) cells after 48 hrs by sulforhodamine B assay; settings: HL-60, 48 h
Method in brief: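 Tested only on compounds active in a three-line prescreen, in the NCI 60-human-tumour-cell-line panel over a 5-log dose range. Values come from dose–response curves as log10 molar GI50, the concentration inhibiting 50% net cell growth. Log10 TGI (total growth inhibition) and log10 LC50 (50% net cell death) were derived too. Mean graph midpoints include insensitive lines at the highest concentration tested.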

COLO 205 = assay: Growth inhibition of human COLO205 cells after 48 hrs by sulforhodamine B assay; settings: COLO 205, 48 h; method in brief: as §2
MOLT-4 = assay: Growth inhibition of human MOLT4 cells after 48 hrs by sulforhodamine B assay; settings: MOLT-4, 48 h; method in brief: as §2
HT-29 = assay: Growth inhibition of human HT-29 cells after 48 hrs by sulforhodamine B assay; settings: HT-29, 48 h; method in brief: as §2
RXF 393 = assay: Growth inhibition of human RXF393 cells after 48 hrs by sulforhodamine B assay; settings: RXF 393, 48 h; method in brief: as §2
OVCAR-3 = assay: Growth inhibition of human OVCAR-3 cells after 48 hrs by sulforhodamine B assay; settings: OVCAR-3, 48 h; method in brief: as §2
Malme-3M = assay: Growth inhibition of human MALME-3M cells after 48 hrs by sulforhodamine B assay; method in brief: as §2
EKVX = assay: Growth inhibition of human EKVX cells after 48 hrs by sulforhodamine B assay; method in brief: as §2
A498 = assay: Growth inhibition of human A498 cells after 48 hrs by sulforhodamine B assay; settings: A498, 48 h; method in brief: as §2
CCRF-CEM = assay: Growth inhibition of human CCRF-CEM cells after 48 hrs by sulforhodamine B assay; method in brief: as §2
PC-3 = assay: Growth inhibition of human PC3 cells after 48 hrs by sulforhodamine B assay; settings: PC-3, 48 h; method in brief: as §2
OVCAR-5 = assay: Growth inhibition of human OVCAR5 cells after 48 hrs by sulforhodamine B assay; settings: OVCAR-5, 48 h; method in brief: as §2
ACHN = assay: Growth inhibition of human ACHN cells after 48 hrs by sulforhodamine B assay
OVCAR-8 = assay: Growth inhibition of human OVCAR8 cells after 48 hrs by sulforhodamine B assay; settings: OVCAR-8, 48 h; method in brief: as §2
[1] = Growth inhibition of human Hs 578T cells after 48 hrs by sulforhodamine B assay; method in brief: as §2
MDA-MB-231 = assay: Growth inhibition of human MDA-MB-231 cells after 48 hrs by sulforhodamine B assay; settings: MDA-MB-231, 48 h; method in brief: as §2
T47D = assay: Growth inhibition of human T47D cells after 48 hrs by sulforhodamine B assay; method in brief: as §1
KM12 = assay: Growth inhibition of human KM12 cells after 48 hrs by sulforhodamine B assay; settings: KM12, 48 h; method in brief: as §2
HOP-92 = assay: Growth inhibition of human HOP92 cells after 48 hrs by sulforhodamine B assay; settings: HOP-92, 48 h; method in brief: as §2
NCI/ADR-RES = assay: Growth inhibition of human NCI/ADR-RES cells after 48 hrs by sulforhodamine B assay; method in brief: as §2
[2] = read-out: pLC50 (the source's name) (converted)

## COc1ccc(Oc2nc3cc(N)cc(N)c3nc2-c2ccccc2)cc1
SNB-19
  GI50: 64.6 µM
  LC50: > 100 µM
SNB-19; read-out: pTGI (converted)
  TGI: > 100 µM
SR
  GI50: 18.6 µM
  LC50 (concentration giving 50% net cell death): > 100 µM
SR; read-out: pTGI (converted)
  TGI: > 100 µM
SF-539
  GI50: 23.4 µM
  LC50: > 100 µM
SF-539; read-out: pTGI (converted)
  TGI: 61.7 µM
TK-10
  GI50: 53.7 µM
TK-10; [2]
  CC50: > 100 µM
TK-10; read-out: pTGI (converted)
  TGI: > 100 µM
NCI-H460
  GI50: 30.9 µM
  LC50 (50% net cell kill): > 100 µM
NCI-H460; read-out: pTGI (converted)
  TGI: > 100 µM
UACC-257
  GI50: > 100 µM
UACC-257; [2]
  CC50: > 100 µM
UACC-257; read-out: pTGI (converted)
  TGI: > 100 µM
SN12C
  GI50: 50.1 µM
SN12C; [2]
  CC50: > 100 µM
SN12C; read-out: pTGI (converted)
  TGI: > 100 µM
HL-60(TB)
  GI50: 15.5 µM
  LC50: > 100 µM
HL-60(TB); read-out: pTGI (converted)
  TGI: > 100 µM
COLO 205
  GI50: > 100 µM
  LC50 (50% net cell kill): > 100 µM
COLO 205; read-out: pTGI (converted)
  TGI: > 100 µM
MOLT-4
  GI50: 5.37 µM
  LC50: > 100 µM
MOLT-4; read-out: pTGI (converted)
  TGI: 93.3 µM
HT-29
  GI50: 39.8 µM
  LC50: > 100 µM
HT-29; read-out: pTGI (converted)
  TGI: > 100 µM
RXF 393
  GI50: 20 µM
RXF 393; [2]
  CC50: > 100 µM
RXF 393; read-out: pTGI (converted)
  TGI: 74.1 µM
OVCAR-3
  GI50: 14.8 µM
OVCAR-3; [2]
  CC50: > 100 µM
OVCAR-3; read-out: pTGI (converted)
  TGI: 72.4 µM
Malme-3M
  GI50: 51.3 µM
Malme-3M; [2]
  CC50: > 100 µM
Malme-3M; read-out: pTGI (converted)
  TGI: > 100 µM
EKVX
  GI50: 24.5 µM
  LC50 (50% net cell kill): > 100 µM
EKVX; read-out: pTGI (converted)
  TGI: 63.1 µM
A498
  GI50: 49 µM
A498; [2]
  CC50: > 100 µM
A498; read-out: pTGI (converted)
  TGI: > 100 µM
CCRF-CEM
  GI50: 2.95 µM
  LC50: > 100 µM
CCRF-CEM; read-out: pTGI (converted)
  TGI: 12.6 µM
PC-3
  GI50: 15.1 µM
PC-3; [2]
  CC50: > 100 µM
PC-3; read-out: pTGI (converted)
  TGI: > 100 µM
OVCAR-5
  GI50: 95.5 µM
OVCAR-5; [2]
  CC50: > 100 µM
OVCAR-5; read-out: pTGI (converted)
  TGI: > 100 µM
ACHN
  GI50: 36.3 µM
ACHN; [2]
  CC50: > 100 µM
ACHN; read-out: pTGI (converted)
  TGI: > 100 µM
OVCAR-8
  GI50: 32.4 µM
OVCAR-8; [2]
  CC50: > 100 µM
OVCAR-8; read-out: pTGI (converted)
  TGI: > 100 µM
[1]
  GI50: 24.5 µM
[1]; [2]
  CC50: > 100 µM
[1]; read-out: pTGI (converted)
  TGI: > 100 µM
MDA-MB-231
  GI50: 20.4 µM
MDA-MB-231; [2]
  CC50: > 100 µM
MDA-MB-231; read-out: pTGI (converted)
  TGI: 64.6 µM
T47D
  GI50: 15.1 µM
T47D; [2]
  CC50: > 100 µM
T47D; read-out: pTGI (converted)
  TGI: 97.7 µM
KM12
  GI50: 37.2 µM
  LC50 (50% net cell kill): > 100 µM
KM12; read-out: pTGI (converted)
  TGI: > 100 µM
HOP-92
  LC50 (50% net cell death): 77.6 µM
HOP-92; read-out: pTGI (converted)
  TGI: 8.13 µM
NCI/ADR-RES
  GI50: 60.3 µM
NCI/ADR-RES; [2]
  CC50: > 100 µM
NCI/ADR-RES; read-out: pTGI (converted)
  TGI: > 100 µM
